This sample holds only a part of the variants without activity.
B1: tRNA (parent)
chain: GUUCCGUUGGCGUAAUGGUAACGCGUCUCCCUCCUAAGGAGAAGACUGCGGGUUCGAGUCCCGUACGGAACG

Variants of: B1
Test: yeast fitness relative to wild type (ratio to wild type); higher = fitter; tRNA-Arg(CCU), competitive growth, 37 C, YPD
In short: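 Variants of the tRNA-Arg(CCU) gene, chemically synthesised with a 3% per-site mutation rate at 69 sites, were placed at the native genomic locus in Saccharomyces cerevisiae. The pooled strains were competed in YPD at 37°C for 24 hours in six parallel replicates. Gene amplicons from the start population and from each end population were read by 100-nucleotide paired-end sequencing. Darwinian fitness relative to wild type came from changes in genotype frequencies; genotypes needed ≥ 100 starting reads, and estimates < 0.5 were set to 0.5.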

Variant	yeast fitness
GUUCCGUUGGCGUAAUGGUAAUGCGUCUCCCUCCUAAGGUGAUGACUGCGGGUUCGAGUCCCGUACGGAACG [C22U A40U A43U]	≤ 0.5
GUUCCGUUGGCGUAAUGGUAAGGCGUCUCCCUCCUAAGGAGAACACUGCGGGUUCGAGUCCCGUACGGACCG [C22G G44C A70C]	0.553
GUUCCGUUGGCGUAAUGGUAAUGGGUCUCCCUCCUAAGGAGAAGACCGCGGGUUCGAGUCACGUACGGAACG [C22U C24G U47C C61A]	≤ 0.5
GUUCCGUUGGCGUAAUGGUAAUGCGUCUCCCUCCUAAGGGGAUGAGUGGGGGUUCGAGUCCUGUACGGAACG [C22U A40G A43U C46G C49G C62U]	0.531
GUUCCGUUGGCGUAAUGGUAAGGCGACUCCCUCCUAAGGAGAAGACUGCGGGUUCGAGUCCCGUACGGAACG [C22G U26A]	1.08
GUUCCGUUGGCGUAAUGGUAAGGCCCGUCCCUCCUAAGGGGAAGACUGCGGGUUCGAGUCCCGUACGGAACG [C22G G25C U26C C27G A40G]	≤ 0.5
GUUCCGUUGGCGUAAUGGUAAUGCGUCUCCCUCCUAAGGAGAAGACUGCGGGUUCGGGUCCCGUACGGAUCG [C22U A57G A70U]	0.591
GUUCCGUUGGCGUAAUGGUAAUGCGUCUCCCUCCUAAGGUGAUGAUUGCGGGUUUGAGUCCCGUUCGGAACG [C22U A40U A43U C46U C55U A65U]	≤ 0.5
GUUCCGUUGGCGUAAUGGUAAUGCGUCUCCCUCCUCAGGAGAAGCCUGCGGGUUGGAGUCCAGUACGAAACG [C22U A36C A45C C55G C62A G68A]	≤ 0.5
GUUCCGUUGGCGUAAUGGUAAUGCGUCUCCCUCCUAAGGAGAAGACUGCGGGUUCGGGUACCGUACGGAACG [C22U A57G C60A]	≤ 0.5
GUUCCGUUGGCGUAAUGGUAAGGCAUCUCCCUCCUAAGGACAAGACUGCGGGUUCGUGUCCCGUACGGAACG [C22G G25A G41C A57U]	≤ 0.5
GUUCCGUUGGCGUAAUGGUAAGGCGUCUCCCCCCUAAGGAGAAGACUGCGGGUACGAGUCCCGUGCGGAACG [C22G U32C U54A A65G]	≤ 0.5
GUUCCGUUGGCGUAAUGGUAAUGAGUCUCCCUCCUAAGGAGAAGACUGCGGGUUCGAGUCCCGUACGGAUCG [C22U C24A A70U]	≤ 0.5
GUUCCGUUGGCGUAAUGGUAAUGCGUCUGCCUCCUUAGGACAAGCCUGUGGGUCCGAGUCUCGUACGGAACG [C22U C29G A36U G41C A45C C49U U54C C61U]	≤ 0.5
GUUCCGUUGGCGUAAUGGUAAUGCGUCUCCCUCCUAAGGUGAAGACCGCGGGUUCGAGUCCCGUACGGAACG [C22U A40U U47C]	0.544
GUUCCGUUGGCGUAAUGGUAAUGCGUCUCCCUCCUAAGGAGGAGACUGCGGGUUGGAGUCCCGUACGGAUCG [C22U A42G C55G A70U]	0.556
GUUCCGUUGGCGUAAUGGUAAUGCGUCUCCCUCCUAAGGAGACGAAUGCGGGUUCGAGUCCCGUACGGAACG [C22U A43C C46A]	0.626
GUUCCGUUGGCGUAAUGGUAAUGCGUCUCCCUCCUCAGGAGAAGACUGCGGGUUCGAGUCCCGUGCGGAACG [C22U A36C A65G]	0.564
GUUCCGUUGGCGUAAUGGUAAUGCGUCUACCUCCUAAGGAGAAGACUGCGGGUUCGAGUCCCGUACGGAACG [C22U C29A]	0.543

Variant	yeast fitness
GUUCCGUUGGCGUAAUGGUAAGGCGUCUCCCCCCUAAGGAGAGGACUGCGGAUUCGAGUCGCGUACGGAACG [C22G U32C A43G G52A C61G]	≤ 0.5
GUUCCGUUGGCGUAAUGGUAAUGAGUCUCCCUCCUAAGGAGGAGACUGCGGGUUCGAGUCCCGUACGGAACG [C22U C24A A42G]	≤ 0.5
GUUCCGUUGGCGUAAUGGUAAGGCGUCUCCCUCCUAAGGAGAAGACUGCGGAUUCGAGUCCCGUACGGAACG [C22G G52A]	0.772
GUUCCGUUGGCGUAAUGGUAAUGCGUUUCCCUCCUAAGGAGAAGACUGCGGGUGCGAGUCCCGUACGGAACG [C22U C27U U54G]	≤ 0.5
GUUCCGUUGGCGUAAUGGUAAUGCGUCUCCCUCCUAAGGAGUAUACUGCGGGUUCGAGUCCCAUACGGAACG [C22U A42U G44U G63A]	0.608
GUUCCGUUGGCGUAAUGGUAAUGCGUCUCCCUCCUAAGGAGAAGACUGCGGGUUCGAGUCCCGUGCGCAACG [C22U A65G G68C]	0.534
GUUCCGUUGGCGUAAUGGUAAUGCGUCUCCCUCCUAAGGCGAAGACUGCGGGUUCGAGUCCCGUACGGAUCG [C22U A40C A70U]	0.545
GUUCCGUUGGCGUAAUGGUAAUGCGUCUUCCUCCUAAGGAAAAGACUACGGGUUCGAGUCCAGUACGGAACG [C22U C29U G41A G48A C62A]	0.611
GUUCCGUUGGCGUAAUGGUAAUGCGUCUCCCUCCUAAGGAGAAGACUGCGGGUUCGAGUCCCGUACGGCACG [C22U A69C]	0.876
GUUCCGUUGGCGUAAUGGUAAGGCGUCACCCUCCUAAGGUGAAGACUGCGGGUUCGUGUCCCGUACGGAACG [C22G U28A A40U A57U]	0.657
GUUCCGUUGGCGUAAUGGUAAGGCGUCUCCCUCCUAAGGAAAAGACUCCGGGUUCGAGUCCCGUACGCAACG [C22G G41A G48C G68C]	≤ 0.5
GUUCCGUUGGCGUAAUGGUAAGGCGUCACCGUCCUAAGAAGAAGACUGCGGGUUAGAGUCCCGUACGCAACG [C22G U28A C31G G39A C55A G68C]	≤ 0.5
GUUCCGUUGGCGUAAUGGUAAGGCGUCUCCCUCCCAAGGAGAAGACUGCGGGUUCGAGUCCCGUACGGAACG [C22G U35C]	0.8
GUUCCGUUGGCGUAAUGGUAAGGCGUCUCCCUCCUAAGGAGAAGACUGCGGGUUCGAGUCCCGGACGGAACG [C22G U64G]	0.8
GUUCCGUUGGCGUAAUGGUAAGGCCUCUCCCUCCCAGGGAGAAGACUGCGGGUUCGAGUCCCGUUCGGAACG [C22G G25C U35C A37G A65U]	≤ 0.5
GUUCCGUUGGCGUAAUGGUAAUGCGUCUCCCUCCUAAGGGGAAGACUGCGGGUUCGAGUCCCGUACGGAACG [C22U A40G]	0.834
GUUCCGUUGGCGUAAUGGUAAUGCGUCUCCCUCCUAAGGAGAAGGCUGCGGGUUCGAGUCCCGUACGGAACG [C22U A45G]	0.747
GUUCCGUUGGCGUAAUGGUAAGGCGUCUCCCUCCUAAGGAGAAGACUGCGGGUUCGAAUCCCGUACGGAACG [C22G G58A]	1.07
GUUCCGUUGGCGUAAUGGUAAGGCGUCUCCCUCCUAAGGAGAAGACUGCGGGUACGAGACUCGUACGGAACG [C22G U54A U59A C61U]	≤ 0.5

— the RNAGym collection of RNA variant scans (doi:10.1126/science.aae0568)
